Reference: PMC6247064 (Cancer Science, 2018)
Converted amounts (≈) assume the structure as drawn. “And” between values parts separate entries of the source, which are not always exact repeats. Equal values may be shown once. Read-outs that look alike come from different tables or passages of the source.

Key:
advanced solid tumors [1] = assay: Phase 1 study: antitumor activity by RECIST version 1.1; type: in vivo, human
How it was run: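 Adults with advanced solid tumors received the test compound at 80 or 105 mg/m2 by IV infusion on day 1 of each 14-day cycle. Tumors were measured by CT or MRI and scored with RECIST 1.1. Best overall response was the best response recorded from the start of treatment until disease progression. Patients counted if they had baseline and post-baseline tumor measurements.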

[2] = Phase 1 study: noncompartmental plasma pharmacokinetics; type: in vivo, human; conditions: for C av,72 (average plasma concentration over 72 h): geometric mean (CV%)
How it was run: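 The test compound was given as a 1-h IV infusion at 80 or 105 mg/m2 every 14 days. Plasma levels were measured by validated LC/MS/MS and analysed noncompartmentally. C av,72 is the mean plasma concentration over 72 h after infusion. Accumulation ratio is cycle 2 day 1 AUC(0-24) divided by cycle 1 day 1 AUC(0-24). Values are geometric means.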

[3] = tested on: BRCA wild-type recurrent high-grade serous ovarian cancer; conditions: phase 2, 8 of 28 women, intention-to-treat population; cited from earlier work
advanced solid tumors [4] = conditions: cited from earlier work
Calu-6 xenograft = conditions: cited from earlier work

COc1cccc(OCCCN)c1-c1cc(Nc2cnc(C#N)cn2)n[nH]1 [Prexasertib]
Maximum tumor shrinkage from baseline, individual patients with esophageal SCC (advanced solid tumors [1]; 80 mg/m^2, two patients with BOR of stable disease): 20% and 13%
BOR progressive disease (advanced solid tumors [1]; 80 mg/m^2 group, 2 of 6 patients): 33.3%
BOR stable disease (advanced solid tumors [1]; 80 mg/m^2 group, 4 of 6 patients): 66.7%
BOR progressive disease (advanced solid tumors [1]; 105 mg/m^2 group, 1 of 5 evaluable patients): 20.0%
BOR stable disease (advanced solid tumors [1]; 105 mg/m^2 group, 4 of 5 evaluable patients): 80.0%
Complete response or partial response (advanced solid tumors [1]; all patients): No patients in the study had a complete response or partial response
Best overall response of stable disease (advanced solid tumors [1]; patients with baseline and post-baseline tumor measurements, both doses): 8 of 11
C av,72 (average plasma concentration over 72 h) ([2]; 80 mg/m^2 1-h IV infusion, Cycle 1, day 1, N 6): 23.1 (22) ng/mL
C av,72 (average plasma concentration over 72 h) ([2]; 80 mg/m^2 1-h IV infusion, Cycle 2, day 1, N 4): 24.8 (16) ng/mL
C av,72 (average plasma concentration over 72 h) ([2]; 105 mg/m^2 1-h IV infusion, Cycle 1, day 1, N 6): 30.0 (13) ng/mL
C av,72 (average plasma concentration over 72 h) ([2]; 105 mg/m^2 1-h IV infusion, Cycle 2, day 1, N 3): 31.5 (22) ng/mL
Intercycle accumulation between cycle 1 and cycle 2 ([2]; both treatment groups): no intercycle accumulation
Partial responses [3]: 29%
Best overall response of stable disease (advanced solid tumors [4]; US phase 1, 15 of 45 patients): 33%
Partial response (advanced solid tumors [4]; US phase 1, 45 patients, Two patients (SCC of the anus, SCC of the head and neck)): 4%
Recommended prexasertib dose (advanced solid tumors [4]; US phase 1, administered once every 14 days): 105 mg/m^2
Patients with tumor shrinkage (advanced solid tumors [4]; phase 1 trial in non-Japanese patients): 10 of 34
IC50 derived from the single-agent Calu-6 xenograft model (Calu-6 xenograft; plasma concentration): 0.0141 µg/mL (≈ 0.0386 µM)
Median AUC(0-72) predicted to achieve the maximal tumor response (Calu-6 xenograft; predicted from Calu-6 xenograft PK/pharmacodynamic model, monotherapy): 1896 ng·h/mL
